Laboratory results as given in BindingDB's records for doi:10.1021/acs.jmedchem.7b00976 (Leipzig University, 2017).

Legend:
[1] = biological target: T1, Neuropeptide Y receptor type 4 (Homo sapiens, UniProt P50391); test: (§1) Positive allosteric modulation of human NY4 receptor expressed in African green monkey COS7 cells co-expressing delta6Galphaqi4-myr assessed as potentiation of peptide YY induced-calcium flux by measuring peptide YY EC50 at 30 uM treated at 20 secs post baseline detection followed by addition of peptide YY after 140 secs by Fluo2-AM fluorescent dye based-assay (Rvb = 2.6 nM)
Outline: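 COS7 cells stably co-expressing human Y4R-eYFP fusion and chimeric Δ6Gαqi4-myr, seeded overnight in 96-well format; loaded with 2.4 μM Fluo2-AM in HBSS/20 mM HEPES/probenecid, 60 min at 37 °C. Two-addition FlexStation read (ex 485/em 525 nm): compound or DMSO after 20 s baseline, PYY at 140 s. Response as x-fold over basal, normalized to PP; duplicates, ≥3 independent experiments.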

[2] = biological target: T2, Neuropeptide Y receptor type 2 (Homo sapiens, UniProt P49146); test: ASSAY_NAME: ChEMBL_1668994 (CHEMBL4018882) DESCRIPTION: Positive allosteric modulation of human C-terminal eYFP-fused human NY2 receptor expressed in African green monkey COS7 cells co-expressing delta6Galphaqi4-myr assessed as potentiation of neuropeptide Y-mediated Ca2+ flux by measuring pancreatic polypeptide EC50 at 30 uM treated at 20 secs post baseline detection followed by addition of …
T2 sequence (P49146 whole entry): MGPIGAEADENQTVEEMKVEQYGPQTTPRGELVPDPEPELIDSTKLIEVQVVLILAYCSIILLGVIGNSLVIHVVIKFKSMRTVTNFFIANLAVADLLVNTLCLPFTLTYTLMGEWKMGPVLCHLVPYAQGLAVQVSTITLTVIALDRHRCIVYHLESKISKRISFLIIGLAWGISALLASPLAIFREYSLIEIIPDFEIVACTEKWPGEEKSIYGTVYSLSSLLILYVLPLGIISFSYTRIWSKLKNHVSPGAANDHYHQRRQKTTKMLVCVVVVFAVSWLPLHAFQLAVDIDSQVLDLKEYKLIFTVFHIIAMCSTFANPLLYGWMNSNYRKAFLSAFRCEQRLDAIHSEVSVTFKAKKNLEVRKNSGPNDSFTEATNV

[3] = biological target: T1, Neuropeptide Y receptor type 4; test: as §1, with “pEC50” for “EC50”, “8.6 +/- 0.08 No_unit)” for “2.6 nM)”
Outline: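 COS7 cells stably co-expressing Y4R-eYFP and Δ6Gαqi4-myr were seeded overnight. They were loaded with 2.4 μM Fluo2-AM in HBSS/20 mM HEPES/[…] for 60 min at 37 °C, then kept in assay buffer. Fluorescence was read at ex 485/em 525 nm. Compound was added after a 20 s baseline and peptide at 140 s. Response was taken as x-fold over basal, normalized to the DMSO control, and fitted to an operational model of allosterism. Duplicates, at least three independent runs.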

[4] = biological target: T1, Neuropeptide Y receptor type 4; test: ASSAY_NAME: ChEMBL_1668991 (CHEMBL4018879) DESCRIPTION: Positive allosteric modulation of human NY4 receptor expressed in African green monkey COS7 cells co-expressing delta6Galphaqi4-myr assessed as potentiation of pancreatic polypeptide induced-calcium flux by measuring pancreatic polypeptide EC50 at 30 uM treated at 20 secs post baseline detection followed by addition of pancreatic polypeptide …
[5] = biological target: T1, Neuropeptide Y receptor type 4; test: Positive allosteric modulation of human C-terminal eYFP-tagged NY4 receptor expressed in HEK293 cells assessed as potentiation of pancreatic polypeptide-induced arrestin 3 recruitment by measuring pancreatic polypeptide pEC50 at 30 uM after 30 mins by BRET assay (Rvb = 8.3 +/- 0.12 No_unit)
[6] = Positive allosteric modulation of human C-terminal eYFP-fused human NY1 receptor expressed in African green monkey COS7 cells co-expressing delta6Galphaqi4-myr assessed as potentiation of neuropeptide Y-mediated Ca2+ flux by measuring […] at 30 uM treated at 20 secs post baseline detection followed by addition of neuro
[7] = biological target: T1, Neuropeptide Y receptor type 4; test: Positive allosteric modulation of human C-terminal eYFP-tagged NY4 receptor expressed in HEK293 cells assessed as potentiation of peptide YY-induced arrestin 3 recruitment by measuring peptide YY pEC50 at 30 uM after 30 mins by BRET assay (Rvb = 5.8 +/- 0.20 No_unit)
[8] = Positive allosteric modulation of human NY4 receptor expressed in African green monkey COS7 cells co-expressing delta6Galphaqi4-myr assessed as potentiation of neuropeptide Y induced-calcium flux by measuring neuropeptide Y pEC50 at 30 uM treated at 20 secs post baseline detection followed by addition of neuropeptide Y after 140 secs by Fluo2
[9] = biological target: T1, Neuropeptide Y receptor type 4; test: Effect on peptide YY-mediated displacement of 125I-pancreatic polypeptide from human C-terminal eYFP-tagged NY4 receptor expressed in HEK293 cell membranes assessed as peptide YY pKi at 30 uM after 5 hrs by scintillation counting (Rvb = 8 +/- 0.2 No_unit)
[10] = Positive allosteric modulation of human C-terminal eYFP-tagged NY4 receptor expressed in HEK293 cells assessed as potentiation of neuropeptide Y-induced arrestin 3 recruitment by measuring neuropeptide Y pEC50 at 30 uM after 30 mins by BRET assay (Rvb = 5.9 +/- 0.15 No_unit)
[11] = biological target: T1, Neuropeptide Y receptor type 4; test: Positive allosteric modulation of human C-terminal eYFP-tagged NY4 receptor expressed in HEK293 cells assessed as potentiation of peptide YY-induced arrestin 3 recruitment by measuring peptide YY EC50 at 30 uM after 30 mins by BRET assay (Rvb = 1600 nM)
[12] = Positive allosteric modulation of human C-terminal eYFP-tagged NY4 receptor expressed in HEK293 cells assessed as potentiation of neuropeptide Y-induced arrestin 3 recruitment by measuring neuropeptide Y EC50 at 30 uM after 30 mins by BRET assay (Rvb = 1380 nM)
[13] = biological target: T1, Neuropeptide Y receptor type 4; test: Positive allosteric modulation of human C-terminal eYFP-tagged NY4 receptor expressed in HEK293 cells assessed as potentiation of pancreatic polypeptide-induced arrestin 3 recruitment by measuring pancreatic polypeptide EC50 at 30 uM after 30 mins by BRET assay (Rvb = 5.6 nM)
[14] = Positive allosteric modulation of human NY4 receptor expressed in African green monkey COS7 cells co-expressing delta6Galphaqi4-myr assessed as potentiation of pancreatic polypeptide induced-calcium flux by measuring pancreatic polypeptide pEC50 at 30 uM treated at 20 secs post baseline detection followed by addition of pancreatic polypeptide
[15] = Positive allosteric modulation of human NY4 receptor expressed in African green monkey COS7 cells co-expressing delta6Galphaqi4-myr assessed as potentiation of neuropeptide Y induced-calcium flux by measuring neuropeptide Y EC50 at 30 uM treated at 20 secs post baseline detection followed by addition of neuropeptide Y after 140 secs by Fluo2-
[16] = biological target: T1, Neuropeptide Y receptor type 4; test: Effect on neuropeptide Y-mediated displacement of 125I-pancreatic polypeptide from human C-terminal eYFP-tagged NY4 receptor expressed in HEK293 cell membranes assessed as neuropeptide Y pKi at 30 uM after 5 hrs by scintillation counting (Rvb = 7.9 +/- 0.2 No_unit)

T1 sequence (P50391 whole entry C240R, the tested form may be a part): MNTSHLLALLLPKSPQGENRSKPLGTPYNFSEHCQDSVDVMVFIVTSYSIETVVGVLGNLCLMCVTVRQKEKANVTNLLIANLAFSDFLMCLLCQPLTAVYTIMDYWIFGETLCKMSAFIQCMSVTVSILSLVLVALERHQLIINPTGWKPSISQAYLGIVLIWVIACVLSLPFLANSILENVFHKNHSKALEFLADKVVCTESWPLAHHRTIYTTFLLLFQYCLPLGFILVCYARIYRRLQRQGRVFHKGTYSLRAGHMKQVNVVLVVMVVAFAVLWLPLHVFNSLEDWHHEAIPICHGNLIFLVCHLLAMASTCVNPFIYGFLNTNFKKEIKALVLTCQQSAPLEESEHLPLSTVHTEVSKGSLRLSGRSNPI

EC50 [1]: 0.5 nM | EC50 [2]: 0.0631 nM | EC50 [3]: 0.501 nM | EC50 [4]: 0.03 nM | EC50 [5]: 4 nM | EC50 [6]: 0.0398 nM | EC50 [7]: 794 nM | EC50 [8]: 0.398 nM | Ki [9]: 6.3 nM | EC50 [10]: 398 nM | EC50 [11]: 845 nM | EC50 [12]: 443 nM | EC50 [13]: 4.5 nM | EC50 [14]: 0.0398 nM | EC50 [15]: 0.4 nM | Ki [16]: 6.3 nM
Compound: CC(C)(C)c1ccc(OC2CCCCC2O)cc1 (stereo unspecified)
